Experiments:
Assay type in all cases: functional
Cavia porcellus [1] = species on record: Cavia porcellus; assay: Compound was evaluated for its effect on LTD4-induced contraction of guinea pig trachea
Method in brief: (§1)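 Isolated guinea pig tracheal spiral strips were contracted with LTC4 or LTD4, with antagonist at 3×10^-6 M versus untreated control. Responses are expressed as percentage of the tissue's maximal response to carbachol (1 mM). Potency is given as -log of the agonist concentration (M) giving a half-maximal response. pKB = -log([B]/(dose ratio - 1)), where dose ratio = treated ED50 ÷ control ED50. Control vs treated compared by unpaired Student's t test.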

Cavia porcellus [2] = species on record: Cavia porcellus; assay: Compound was evaluated for its effect on LTC4-induced contraction of guinea pig trachea. percentage of maximal response of tissue to carbachol; method in brief: as §1
Cavia porcellus [3] = species on record: Cavia porcellus; assay: Compound was evaluated for its effect on LTD4-induced contraction of guinea pig trachea. percentage of maximal response of tissue to carbachol; method in brief: as §1
Cavia porcellus [4] = species on record: Cavia porcellus; assay: Compound was evaluated for its effect on LTC4-induced contraction of guinea pig trachea; method in brief: as §1

CCCc1c(OCCCCc2nnn[nH]2)ccc(C(C)=O)c1O [TOMELUKAST]
-Log ED50 (Cavia porcellus [1]): 7.49
pKB (Cavia porcellus [1]): 5.63
Max contractility (Cavia porcellus [2]): 73%
Max contractility (Cavia porcellus [3]): 57%
-Log ED50 (Cavia porcellus [4]): 7.47
pKB (Cavia porcellus [4]): 5.74
